From ChEMBL document CHEMBL1649261, “Pharmacodynamic profile of tigecycline against methicillin-resistant Staphylococcus aureus in an experimental pneumonia model” (Antimicrob Agents Chemother, 2009)
In brackets after ≈: the same amount, converted by molar mass.

Experiments:
[1] = Ratio of fAUC to MIC in methicillin-susceptible Staphylococcus aureus ATCC 29213-infected BALB/c mouse at […] maximal effective concentration; type: functional
Procedure, shortened: (§1)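 Mice were neutropenic and infected by lung instillation with ATCC 29213, with the MIC set by CLSI broth microdilution in triplicate. Sc treatment started 6 h post-inoculation at 1.56–150 mg/kg/day, given as one, two or three doses. Lung CFU at 24 h were compared with 0-h controls. Change in log10 CFU was fitted against protein-binding-corrected fAUC/MIC with a sigmoid Emax model.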

[2] = Cmax in BALB/c mouse infected with Staphylococcus aureus at 50 mg/kg, sc administered as single dose; type: ADME, organism-based; parameters: dose 50 mg/kg, route subcutaneous; details: in vivo
Procedure, shortened: (§2)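 Neutropenic BALB/c mice (cyclophosphamide ip 250 and 100 mg/kg, days −4 and −1) with S. aureus pneumonia from oral instillation of 0.05 ml of a 3% mucin suspension received a single 0.2-ml sc dose in normal saline. Serum was taken at 0.25, 0.5, 1, 1.5, 2, 4, 6 and 8 h, six mice per time point. Drug was measured by validated HPLC.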

Mus musculus [3] = assay: Volume of distribution in BALB/c mouse infected with Staphylococcus aureus at 6.25 mg/kg, sc administered as single dose; type: ADME, organism-based; parameters: dose 6.25 mg/kg, route subcutaneous; details: in vivo; procedure, shortened: as §2
[4] = Protein binding in Staphylococcus aureus-infected BALB/c mouse serum at 12.5 mg/kg, sc administered as single dose; type: ADME, organism-based; parameters: dose 12.5 mg/kg, route subcutaneous; details: read-out: PB (converted)
Procedure, shortened: (§3)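 Ultrafiltration was run in triplicate with 30,000-MW cutoff devices. Drug was diluted into fresh mouse serum to final 1.5, 3, 6 and 15 μg/ml, held at 37°C for 10 min with shaking, and centrifuged at 1,000 × g for 45 min at 10°C. Binding was calculated as (S − SUF)/S × 100 for each concentration, each matched to a dose by its peak serum level.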

[5] = Ratio of fAUC (0 to 8 hrs) in epithelial lining fluid to plasma of Staphylococcus aureus-infected BALB/c mouse at 25 mg/kg, sc administered as single dose; type: ADME, organism-based; parameters: dose 25 mg/kg, route subcutaneous
Procedure, shortened: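 Neutropenic BALB/c mice (cyclophosphamide ip 250 and 100 mg/kg, 4 d and 1 d pre-inoculation) infected orally with S. aureus in 3% mucin. Single 0.2-ml sc dose in normal saline; six mice per time point. Serum sampled 0.25–8 h, BAL at 0.25, 1, 4, 8 h; HPLC; ELF by urea correction. Trapezoidal AUC0-8; serum corrected for ultrafiltration protein binding, BAL drug assumed free.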

Staphylococcus aureus [6] = assay: Antibacterial activity against methicillin-susceptible Staphylococcus aureus ATCC 29213 by microdilution method; type: functional
Procedure, shortened: (§4)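 Tigecycline MIC measured in triplicate by broth microdilution following CLSI guidelines. Isolates were stored at −80°C in skim milk and subcultured twice on blood agar before testing.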

[7] = Tmax in BALB/c mouse infected with Staphylococcus aureus at 50 mg/kg, sc administered as single dose; type: ADME, organism-based; parameters: dose 50 mg/kg, route subcutaneous; details: in vivo; procedure, shortened: as §2
Mus musculus [8] = assay: Volume of distribution in BALB/c mouse infected with Staphylococcus aureus at 25 mg/kg, sc administered as single dose; type: ADME, organism-based; parameters: dose 25 mg/kg, route subcutaneous; details: in vivo; procedure, shortened: as §2
[9] = AUC (0 to 8 hrs) in Staphylococcus aureus-infected BALB/c mouse epithelial lining fluid at 50 mg/kg, sc administered as single dose; type: ADME, organism-based; parameters: time < 8 hr, dose 50 mg/kg, route subcutaneous
Procedure, shortened: (§5)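 Infected neutropenic BALB/c mice received a single sc dose in saline. Normal-saline bronchoalveolar lavage was done at 0.25, 1, 4 and 8 h, six mice per time. HPLC drug levels in lavage were converted to epithelial lining fluid concentrations with the serum/BAL urea ratio. AUC0-8 was calculated by the trapezoidal rule, and ELF drug was taken as free drug.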

[10] = Ratio of fAUC to MIC in methicillin-susceptible Staphylococcus aureus ATCC 29213-infected BALB/c mouse at 80% maximal effective concentration; type: functional; procedure, shortened: as §1
Mus musculus [11] = assay: Volume of distribution in BALB/c mouse infected with Staphylococcus aureus at 12.5 mg/kg, sc administered as single dose; type: ADME, organism-based; parameters: dose 12.5 mg/kg, route subcutaneous; details: in vivo; procedure, shortened: as §2
Staphylococcus aureus [12] = assay: Antibacterial activity against hospital-acquired methicillin-resistant Staphylococcus aureus 56 by microdilution method; type: functional; procedure, shortened: as §4
[13] = Ratio of fAUC to MIC in hospital-acquired methicillin-resistant Staphylococcus aureus 56-infected BALB/c mouse at bacteriostatic concentration; type: functional
Procedure, shortened: (§6)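 Neutropenic BALB/c mice (cyclophosphamide 250 and 100 mg/kg i.p., 4 and 1 days before infection) were infected by oral inhalation of 0.05 ml inoculum in 3% mucin under isoflurane. Subcutaneous tigecycline (1.56–150 mg/kg/day, single or 2–3 divided doses, saline vehicle) was started 6 h post-infection. At 24 h lungs were homogenized and plated; change in log10 CFU was taken versus 0-h controls.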

[14] = Ratio of fAUC to MIC in community-acquired methicillin-resistant Staphylococcus aureus 156-infected BALB/c mouse at 80% maximal effective concentration; type: functional; procedure, shortened: as §6
[15] = Ratio of fAUC to MIC in hospital-acquired methicillin-resistant Staphylococcus aureus 152-infected BALB/c mouse at 80% maximal effective concentration; type: functional; procedure, shortened: as §6
[16] = AUC (0 to 8 hrs) in Staphylococcus aureus-infected BALB/c mouse epithelial lining fluid at 25 mg/kg, sc administered as single dose; type: ADME, organism-based; parameters: time < 8 hr, dose 25 mg/kg, route subcutaneous; procedure, shortened: as §5
[17] = Ratio of fAUC to MIC in community-acquired methicillin-resistant Staphylococcus aureus 144-infected BALB/c mouse at 80% maximal effective concentration; type: functional; procedure, shortened: as §6
Staphylococcus aureus [18] = assay: Antibacterial activity against community-acquired methicillin-resistant Staphylococcus aureus 147 by microdilution method; type: functional; procedure, shortened: as §4
Mus musculus [19] = assay: Volume of distribution in BALB/c mouse infected with Staphylococcus aureus at 50 mg/kg, sc administered as single dose; type: ADME, organism-based; parameters: dose 50 mg/kg, route subcutaneous; details: in vivo; procedure, shortened: as §2
[20] = Cmax in BALB/c mouse infected with Staphylococcus aureus at 25 mg/kg, sc administered as single dose; type: ADME, organism-based; parameters: dose 25 mg/kg, route subcutaneous; details: in vivo; procedure, shortened: as §2
[21] = Half life in BALB/c mouse infected with Staphylococcus aureus at 6.25 mg/kg, sc administered as single dose; type: ADME, organism-based; parameters: dose 6.25 mg/kg, route subcutaneous; details: in vivo; procedure, shortened: as §2
[22] = Half life in BALB/c mouse infected with Staphylococcus aureus at 25 mg/kg, sc administered as single dose; type: ADME, organism-based; parameters: dose 25 mg/kg, route subcutaneous; details: in vivo; procedure, shortened: as §2
[23] = Protein binding in Staphylococcus aureus-infected BALB/c mouse serum at 25 mg/kg, sc administered as single dose; type: ADME, organism-based; parameters: dose 25 mg/kg, route subcutaneous; details: read-out: PB (converted); procedure, shortened: as §3
[24] = Ratio of fAUC to MIC in community-acquired methicillin-resistant Staphylococcus aureus 144-infected BALB/c mouse at […] maximal effective concentration; type: functional; procedure, shortened: as §6
[25] = Ratio of fAUC to MIC in methicillin-susceptible Staphylococcus aureus ATCC 29213-infected BALB/c mouse at bacteriostatic concentration; type: functional; procedure, shortened: as §1
[26] = Protein binding in Staphylococcus aureus-infected BALB/c mouse serum at 6.25 mg/kg, sc administered as single dose; type: ADME, organism-based; parameters: dose 6.25 mg/kg, route subcutaneous; details: read-out: PB (converted); procedure, shortened: as §3
[27] = Half life in BALB/c mouse infected with Staphylococcus aureus at 12.5 mg/kg, sc administered as single dose; type: ADME, organism-based; parameters: dose 12.5 mg/kg, route subcutaneous; details: in vivo; procedure, shortened: as §2

For `CN(C)c1cc(NC(=O)CNC(C)(C)C)c(O)c2c1C[C@H]1C[C@H]3[C@H](N(C)C)C(O)=C(C(N)=O)C(=O)[C@@]3(O)C(O)=C1C2=O` [TIGECYCLINE], which fAUC/MIC [1] is on record?
Its fAUC/MIC is 2.33.

And the Cmax [2]?
The Cmax was 15.8 µg/mL.

And the Vd (Mus musculus [3])?
Its Vd is 3.44 L/kg.

And the fraction unbound [4]?
The fraction unbound was 0.128.

What about the Kp uu [5] of the same molecule?
Its Kp uu is 15.1.

What about the MIC (Staphylococcus aureus [6]) of the same molecule?
The MIC was 0.25 mg/L (≈ 0.427 µM).

And the Tmax [7]?
The Tmax was 0.35 h.

What about the Vd (Mus musculus [8]) of the same molecule?
Its Vd is 2.77 L/kg.

And the AUC(0-t) at 8 h [9]?
Its AUC(0-t) at 8 h is 41.9 µg·h/mL.

What about the fAUC/MIC [10] of the same molecule?
Its fAUC/MIC is 2.68.

What about the Vd (Mus musculus [11]) of the same molecule?
Its Vd is 3.62 L/kg.

What about the MIC (Staphylococcus aureus [12]) of the same molecule?
The MIC was 0.5 mg/L (≈ 0.854 µM).

And the fAUC/MIC [13]?
The fAUC/MIC was 0.43.

And the fAUC/MIC [14]?
The fAUC/MIC was 5.22.

And the fAUC/MIC [15]?
The fAUC/MIC was 2.48.

What about the AUC(0-t) at 8 h [16] of the same molecule?
Its AUC(0-t) at 8 h is 20.4 µg·h/mL.

What about the fAUC/MIC [17] of the same molecule?
The fAUC/MIC was 2.64.

What about the MIC (Staphylococcus aureus [18]) of the same molecule?
The MIC was 0.25 mg/L (≈ 0.427 µM).

And the Vd (Mus musculus [19])?
Its Vd is 2.62 L/kg.

What about the Cmax [20] of the same molecule?
The Cmax was 5.99 µg/mL.

And the half-life [21]?
Its half-life is 12.4 h.

And the half-life [22]?
The half-life was 12.4 h.

And the fraction unbound [23]?
The fraction unbound was 0.063.

And the fAUC/MIC [24]?
The fAUC/MIC was 2.29.

What about the fAUC/MIC [25] of the same molecule?
Its fAUC/MIC is 2.38.

And the fraction unbound [26]?
Its fraction unbound is 0.15.

And the half-life [27]?
Its half-life is 7.13 h.
